The values that follow come from ChEMBL document CHEMBL1914364, “3-bromohomofascaplysin A, a fascaplysin analogue from a Fijian Didemnum sp. ascidian” (Bioorg Med Chem, 2011).

Broadly, the IC50 is the concentration that inhibits the measured activity by half.

The subject of series [1] is Plasmodium falciparum. The series can be described thus: Antimalarial activity against chloroquine- and mefloquine-resistant Plasmodium falciparum W2-Mef infected in human O-positive erythrocytes assessed as inhibition of ring-stage parasite growth after 48 hrs. It is filed as functional, organism-based. A digest of the protocol:
(§1)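 Asynchronous W2-Mef cultures kept at 5% hematocrit in RPMI-1640-based malaria medium. Drugs were diluted in ½ log10 steps from 10 μM to 0.33 nM and grown in triplicate for 48 hr. Cells were stained 40 min with Hoechst 33342, thiazole orange, DiIC1-5 and propidium iodide, then read by flow cytometry; DNA/RNA levels assign ring, trophozoite and schizont stages. IC50 is taken from mean parasite counts relative to drug-free control wells.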

For series [2], the system named is Plasmodium falciparum. The series can be described thus: Antimalarial activity against chloroquine- and mefloquine-resistant Plasmodium falciparum W2-Mef infected in human O-positive erythrocytes after 48 hrs. It is filed as functional, organism-based. A digest of the protocol: as §1
For series [3], the system named is Plasmodium falciparum. In words: Antimalarial activity against chloroquine- and mefloquine-resistant Plasmodium falciparum W2-Mef infected in human O-positive erythrocytes assessed as inhibition of schizonts growth after 48 hrs. It is filed as functional, organism-based. A digest of the protocol:
as §1

The subject of series [4] is Plasmodium falciparum. In words: Antimalarial activity against chloroquine- and mefloquine-resistant Plasmodium falciparum W2-Mef infected in human O-positive erythrocytes assessed as inhibition of trophozoites growth after 48 hrs. It is filed as functional, organism-based. A digest of the protocol:
as §1

Series [5] has as its system L6. In words: Cytotoxicity against rat L6 cells. It is filed as cell-based.
The nature of series [6]: Ratio of MIC for rat L6 cells to MIC for Plasmodium falciparum.
The subject of series [7] is Plasmodium falciparum. In words: Antimalarial activity against chloroquine- and pyrimethamine-resistant Plasmodium falciparum K1. The class given is functional, organism-based.
Series [8] relates to Plasmodium falciparum. In words: Ratio of IC50 for chloroquine- and mefloquine-resistant Plasmodium falciparum W2-Mef schizonts to IC50 for chloroquine- and mefloquine-resistant Plasmodium falciparum W2-Mef ring-stage parasite. The class given is functional.
The subject of series [9] is Plasmodium falciparum. The series can be described thus: Ratio of IC50 for chloroquine- and mefloquine-resistant Plasmodium falciparum W2-Mef trophozoites to IC50 for chloroquine- and mefloquine-resistant Plasmodium falciparum W2-Mef ring-stage parasite. It is filed as functional.

`CC(=O)C[C@]1(O)c2ccc(Br)cc2-[n+]2ccc3c([nH]c4ccccc43)c21`: the IC50 in series [1] was 574 nM; in series [2] it was 805 nM; in series [3] it was 765 nM; in [4], 1190 nM.

`C[C@@H]1CC[C@H]2[C@@H](C)C(=O)O[C@@H]3O[C@@]4(C)CC[C@@H]1[C@]32OO4` [ARTEMISININ]: the half-maximal inhibitory concentration (IC50) in series [1] was found to be 5.92 nM; in series [2], 6.25 nM; in [3], 5.91 nM; in series [4] it was 6.46 nM.

With `O=C1c2ccccc2-[n+]2ccc3c([nH]c4ccccc43)c21.[Cl-]` [FASCAPLYSIN CHLORIDE], in series [5], the Activity came to 2.5 µg/mL. Besides, the Ratio in [6] is recorded as 50. Besides, the IC50 in series [7] was 160 nM; in series [1] it was 7.82 nM; in series [2], 48.2 nM; in [3], 65.2 nM; in [4] it was 401 nM.

On to `CC(=O)C[C@]1(O)c2ccccc2-[n+]2ccc3c([nH]c4ccccc43)c21.[Cl-]` [HOMOFASCAPLYSINE A], for which, in series [5], the Activity stood at 1.1 µg/mL. In addition, the “Ratio IC50” value in series [8] is listed as 170; in series [9], 450. Also, the Ratio in series [6] was found to be 50. Further, the IC50 in series [7] is 38 nM; in series [1] it was 0.55 nM; in series [2], 105 nM; in series [3], 94 nM; in series [4], 252 nM.
